Measurements: ChEMBL document CHEMBL1131415, “Structure-activity relationships for antiplasmodial activity among 7-substituted 4-aminoquinolines” (J Med Chem, 1998)

Tests used:
Format in all cases: functional, organism-based
Plasmodium falciparum [1] = test: In vitro antiplasmodial activity against chloroquine-sensitive Plasmodium falciparum Haiti 135
Outline: (§1)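 Cloned P. falciparum (chloroquine-susceptible Haiti-13524 or chloroquine-resistant Indochina I), synchronous early ring stage, 2% red cell suspension at 0.2% parasitemia. Exposed to varying AQ concentrations 48 h, then same concentrations plus 0.5 µCi 3H-hypoxanthine for additional 18 h. IC50 from linear regression of percent inhibition of 3H-hypoxanthine accumulation vs log concentration; triplicate determinations, chloroquine control.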

Plasmodium falciparum [2] = test: In vitro antiplasmodial activity against chloroquine-resistant Plasmodium falciparum Indochina I; outline: as §1
Plasmodium falciparum [3] = test: In vitro anti-plasmodial activity against chloroquine-resistant Plasmodium falciparum Indochina I; outline: as §1

SMILES	IC50 (Plasmodium falciparum [1]) [nM]	IC50 (Plasmodium falciparum [2]) [nM]	IC50 (Plasmodium falciparum [3]) [nM]
CCN(CC)CC(C)Nc1ccnc2cc(OC)ccc12 (stereo not drawn)	94	180	–
CCN(CC)CCCCCCCCCCNc1ccnc2cc(I)ccc12	6	–	16
CCN(CC)CCCCCCCCCCCCNc1ccnc2cc(Cl)ccc12	13	–	11
CCN(CC)CCCC(C)Nc1ccnc2cc(I)ccc12 (stereo not drawn)	4	35	–
CCN(CC)CCCNc1ccnc2cc(C(F)(F)F)ccc12	15	18	–
CCN(CC)CCNc1ccnc2cc(Br)ccc12	7	7	–
CCN(CC)CCCCCCCCCCNc1ccnc2cc(Br)ccc12	6	–	17
CCN(CC)CCCCCCCCCCNc1ccnc2cc(F)ccc12	7	–	40
CCN(CC)CCCCCCCCNc1ccnc2cc(Cl)ccc12	4	–	41
CCN(CC)CCCCCCCCCCNc1ccnc2cc(Cl)ccc12	6	–	13
CCN(CC)CCCCCCCCCCCCNc1ccnc2cc(C(F)(F)F)ccc12	5	–	25
CCN(CC)CCCC(C)Nc1ccnc2cc(OC)ccc12 (stereo not drawn)	55	3000	–
CCN(CC)CCNc1ccnc2cc(OC)ccc12	48	155	–
CCN(CC)CCCNc1ccnc2cc(Br)ccc12	4	6	–
CCN(CC)CCCCCCCCCCCCNc1ccnc2cc(I)ccc12	10	–	20
CCN(CC)CCCCCCCCCCCCNc1ccnc2cc(OC)ccc12	17	–	90
CCN(CC)CCCNc1ccnc2cc(I)ccc12	3	4	–
CCN(CC)CC(C)Nc1ccnc2cc(Br)ccc12 (stereo not drawn)	11	12	–
CCN(CC)CC(C)Nc1ccnc2cc(Cl)ccc12 (stereo not drawn)	8	10	–
CCN(CC)CCNc1ccnc2cc(F)ccc12	35	60	–

SMILES	IC50 (Plasmodium falciparum [1]) [nM]	IC50 (Plasmodium falciparum [2]) [nM]	IC50 (Plasmodium falciparum [3]) [nM]
CCN(CC)CCCCCNc1ccnc2cc(Cl)ccc12	6	58	–
CCN(CC)CCNc1ccnc2cc(C(F)(F)F)ccc12	30	41	–
CCN(CC)CC(C)Nc1ccnc2cc(I)ccc12 (stereo not drawn)	7	7	–
CCN(CC)CCCNc1ccnc2cc(F)ccc12	23	120	–
CCN(CC)CCCC(C)Nc1ccnc2cc(F)ccc12 (stereo not drawn)	20	500	–
CCN(CC)CCCCCCCCCCCCNc1ccnc2cc(F)ccc12	8	–	25
CCN(CC)CCCCCCCCCCCCNc1ccnc2cc(Br)ccc12	8	–	18
CCN(CC)CCCCNc1ccnc2cc(Cl)ccc12	5	51	–
CCN(CC)CCCNc1ccnc2cc(OC)ccc12	150	900	–
CCN(CC)CC(C)Nc1ccnc2cc(F)ccc12 (stereo not drawn)	30	60	–
CCN(CC)CCNc1ccnc2cc(Cl)ccc12	7	5	–
CCN(CC)CCCCCCNc1ccnc2cc(Cl)ccc12	5	56	–
CCN(CC)CCCCCCCCCCNc1ccnc2cc(C(F)(F)F)ccc12	10	–	20
CCN(CC)CCCC(C)Nc1ccnc2cc(Br)ccc12 (stereo not drawn)	5	90	–
CCN(CC)CCCCCCCCCCNc1ccnc2cc(OC)ccc12	10	–	170
CCN(CC)CCCNc1ccnc2cc(Cl)ccc12	5	6	–
CCN(CC)CCCC(C)Nc1ccnc2cc(C(F)(F)F)ccc12 (stereo not drawn)	16	45	–
CCN(CC)CC(C)Nc1ccnc2cc(C(F)(F)F)ccc12 (stereo not drawn)	50	50	–
CCN(CC)CCNc1ccnc2cc(I)ccc12	6	6	–
